Assay results taken from ChEMBL document CHEMBL3351260, “A new efficient route to 7-aryl-6-fluoro-8-nitroquinolones as potent antibacterial agents” (2014).
In brackets after ≈: the same amount, converted by molar mass. Activity calls are given as the source filed them. The rule behind the calls is not given here.

Legend:
Bacillus spizizenii = assay: Antimicrobial activity against Bacillus subtilis ATCC 6633 after 24 hrs by two-fold broth dilution method; type: functional; settings: ATCC 6633, 24 h
Outline: (§1)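 Bacteria were cultivated on Mueller Hinton medium and inoculated at 5·10⁵ bacteria/mL. Compounds were dissolved in DMSO, with DMSO loaded as the negative control. Samples were incubated at 37 °C for 24 h. The dilution susceptibility method followed the NCCLS standard for aerobically growing bacteria.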

Candida tropicalis [1] = assay: Antimicrobial activity against Candida tropicalis ATCC 1369 up to 100 ug/ml after 48 hrs by two-fold broth dilution method; type: functional, organism-based
Outline: (§2)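 Fungi (yeasts C. tropicalis and S. cerevisiae, mould A. niger) grown in Sabouraud dextrose broth. Inoculum was 1·10³ fungi/mL. Compounds were dissolved in DMSO, which was also loaded as the negative control. Incubation was 30 °C for 48 h. The broth dilution method followed NCCLS reference methods for yeasts and filamentous fungi.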

Escherichia coli = assay: Antimicrobial activity against Escherichia coli ATCC 8739 after 24 hrs by two-fold broth dilution method; type: functional; settings: ATCC 8739, 24 h; outline: as §1
Staphylococcus aureus = assay: Antimicrobial activity against Staphylococcus aureus ATCC 6538 after 24 hrs by two-fold broth dilution method; type: functional; settings: ATCC 6538, 24 h; outline: as §1
Aspergillus niger [2] = assay: Antimicrobial activity against Aspergillus niger ATCC 6275 up to 100 ug/ml after 48 hrs by two-fold broth dilution method; type: functional, organism-based; outline: as §2
Saccharomyces cerevisiae [3] = assay: Antimicrobial activity against Saccharomyces cerevisiae ATCC 9763 up to 100 ug/ml after 48 hrs by two-fold broth dilution method; type: functional, organism-based; outline: as §2
Haemophilus influenzae = assay: Antimicrobial activity against Haemophilus influenzae ATCC 19418 after 24 hrs by two-fold broth dilution method; type: functional; settings: ATCC 19418, 24 h; outline: as §1
Saccharomyces cerevisiae [4] = assay: microbe, parasite or virus in culture; settings: ATCC 9763, 48 h
Candida tropicalis [5] = assay: Antimicrobial activity against Candida tropicalis ATCC 1369 after 48 hrs by two-fold broth dilution method; type: functional; settings: ATCC 1369, 48 h; outline: as §2
Aspergillus niger [6] = assay: Antimicrobial activity against Aspergillus niger ATCC 6275 after 48 hrs by two-fold broth dilution method; type: functional; settings: ATCC 6275, 48 h; outline: as §2

Compound	MIC (Bacillus spizizenii) [ng/mL]	MIC (Escherichia coli) [ng/mL]	MIC (Staphylococcus aureus) [ng/mL]	MIC (Haemophilus influenzae) [ng/mL]	MIC (Saccharomyces cerevisiae [4]) [ng/mL]	MIC (Candida tropicalis [5]) [ng/mL]	MIC (Aspergillus niger [6]) [ng/mL]	Activity (Candida tropicalis [1])	Activity (Aspergillus niger [2])	Activity (Saccharomyces cerevisiae [3])
O=C(O)c1cn(C2CC2)c2c([N+](=O)[O-])c(-c3ccccc3)c(F)cc2c1=O	15 (≈ 0.0407 µM)	3000 (≈ 8.15 µM)	150 (≈ 0.407 µM)	150 (≈ 0.407 µM)				inactive	inactive	inactive
COc1c(C)cc(-c2c(F)cc3c(=O)c(C(=O)O)cn(C4CC4)c3c2[N+](=O)[O-])cc1C	0.07 (≈ 0.000164 µM)	25000 (≈ 58.6 µM)	3 (≈ 0.00704 µM)	15 (≈ 0.0352 µM)				inactive	inactive	inactive
Clc1ccc(COC(Cn2ccnc2)c2ccc(Cl)cc2Cl)c(Cl)c1 (stereo unspecified) [MICONAZOLE]					12000 (≈ 28.8 µM)	6000 (≈ 14.4 µM)	3000 (≈ 7.21 µM)	inactive	inactive	inactive

More lines, main results first:

MIC (Bacillus spizizenii) [ng/mL]	MIC (Escherichia coli) [ng/mL]	MIC (Staphylococcus aureus) [ng/mL]	MIC (Haemophilus influenzae) [ng/mL]	MIC (Saccharomyces cerevisiae [4]) [ng/mL]	MIC (Candida tropicalis [5]) [ng/mL]	MIC (Aspergillus niger [6]) [ng/mL]	Compound	Activity (Candida tropicalis [1])	Activity (Aspergillus niger [2])	Activity (Saccharomyces cerevisiae [3])
15 (≈ 0.0388 µM)	3000 (≈ 7.77 µM)	150 (≈ 0.388 µM)	70 (≈ 0.181 µM)				O=C(O)c1cn(C2CC2)c2c([N+](=O)[O-])c(-c3ccc(F)cc3)c(F)cc2c1=O	inactive	inactive	inactive
15 (≈ 0.0392 µM)	3000 (≈ 7.85 µM)	150 (≈ 0.392 µM)	30 (≈ 0.0785 µM)				Cc1ccc(-c2c(F)cc3c(=O)c(C(=O)O)cn(C4CC4)c3c2[N+](=O)[O-])cc1	inactive	inactive	inactive
30 (≈ 0.0753 µM)	25000 (≈ 62.8 µM)	150 (≈ 0.377 µM)	150 (≈ 0.377 µM)				COc1ccc(-c2c(F)cc3c(=O)c(C(=O)O)cn(C4CC4)c3c2[N+](=O)[O-])cc1	inactive	inactive	inactive
